Screening results as filed in PubChem.
Hits are enriched below; roughly 1.1% of the tested compounds scored in any of these assays.
NCF1 inh: p47phox/p22phox peptide binding inhibitors, primary screen, biochemical, uHTS, NADPH oxidase regulatory subunit; fluorescence polarization, 2 h; inhibition, % at 24.7 µM; 0.53% of 220,000 active; AID 1274, 2008;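 active means inhibition above about 30%, limit read from the data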
Target sequence (P14598 whole entry, looked up): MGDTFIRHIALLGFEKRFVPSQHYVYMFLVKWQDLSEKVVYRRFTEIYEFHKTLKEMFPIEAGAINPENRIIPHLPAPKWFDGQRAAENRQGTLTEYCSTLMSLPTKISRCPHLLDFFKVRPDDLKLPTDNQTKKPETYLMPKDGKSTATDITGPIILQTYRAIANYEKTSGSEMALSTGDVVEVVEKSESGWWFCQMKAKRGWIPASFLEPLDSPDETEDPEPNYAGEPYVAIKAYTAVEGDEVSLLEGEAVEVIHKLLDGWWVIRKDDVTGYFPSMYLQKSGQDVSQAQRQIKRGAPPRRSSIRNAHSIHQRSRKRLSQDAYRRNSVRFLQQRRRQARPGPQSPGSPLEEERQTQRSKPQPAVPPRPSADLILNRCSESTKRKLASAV
Calpain2 inh: inhibitors of pig calpain II, primary screen, biochemical, fluorogenic peptide substrate, 1536-well | purified calpain II, 30 min | inhibition, % at 16 µM | 0.37% of 220,000 active | AID 1236, 2008;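 active means inhibition above about 50%, limit read from the data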
Furin inh: human furin inhibitors, primary screen, biochemical, fluorescence intensity. purified furin, fluorogenic substrate cleavage. inhibition, % at 20 µM or 30 µM. 0.061% of 220,000 active; in the data active means inhibition above about 25%
RBBP9 inhibitor: human RBBP9 inhibitors, primary screen, biochemical, fluorescence polarization, FP-Rh probe, HTS; recombinant RBBP9; 0.2% of 220,000 active; inhibition, % at 7.94 µM;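 active means inhibition above the campaign mean of all tested compounds plus 3 SD, cut at about 14% in these data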
Target sequence (O75884 whole entry, looked up): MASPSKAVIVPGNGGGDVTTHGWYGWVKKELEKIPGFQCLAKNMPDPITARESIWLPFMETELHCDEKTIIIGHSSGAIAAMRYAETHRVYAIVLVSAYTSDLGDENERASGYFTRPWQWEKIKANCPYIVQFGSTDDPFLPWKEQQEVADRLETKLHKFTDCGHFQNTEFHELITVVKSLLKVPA
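System: RBBP9 protein / Buffer or medium: Tris/NaCl buffer pH 8.0 with 0.1% Pluronic / Probe or stimulus: Serine-hydrolase probe FP-Rh, 375 nM pre-mixing / Dosing: 7.94 µM single dose, 0.794% DMSO / Times: enzyme-compound preincubation 30 min, then probe labeling 45 min, 25 °C / Technique: fluorescence polarization (mP), excitation 525 nm, emission 598 nm / Replication: singlicate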
RBBP9 inh conf: human RBBP9 inhibitors, retest, confirmation, biochemical, fluorescence polarization, FP-Rh probe, triplicate; inhibition, % at 7.94 µM; 36% of 410 active; AID 1537, 2009; recombinant RBBP9; shares compounds with RBBP9 inhibitor;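 active means inhibition above the hit cutoff derived for the primary screen, cut at about 15% in these data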
Hits are given with their value; – = inactive; · = no result given; ! = not confirmed by another sample.

SMILES	NCF1 inh	Calpain2 inh	Furin inh	RBBP9 inhibitor	RBBP9 inh conf
COc1ccc(C(=O)N/N=C/C2CC=CCC2)cc1OC (stereo not drawn)	–	–	–	–	·
Cc1ccc(NC(=O)c2c(Cl)nc3ccccn23)cc1	–	–	–	–	·
CCN(CCNCC(O)COCc1ccc(Cl)cc1)c1cccc(C)c1 (stereo not drawn)	–	–	–	–	·
Cc1ccc(NC(C)C(=O)N/N=C/c2c[nH]c3ccccc23)cc1 (stereo not drawn)	–	–	–	–	·
Cc1cccc2cc(CN(CCCN(C)C)C(=S)NCCc3ccccc3)c(=O)[nH]c12	–	–	–	17	27
CN(C)S(=O)(=O)Nc1ccccc1F	–	–	–	–	·
Cc1ccc(C(=O)N2CCN(S(=O)(=O)c3ccc(C)c([N+](=O)[O-])c3)C2)cc1	–	–	–	–	·
Cc1ccc(C)n1-c1ccc(N2CCOCC2)c([N+](=O)[O-])c1	–	–	–	16	–
Cc1ccc(CN2CCN(/N=C/C(Br)=C\c3ccccc3)CC2)cc1	–	–	–	–	·
CCOC(=O)c1[nH]c(C)c(C(=O)OCC(=O)N(C)C2CCS(=O)(=O)C2)c1C (stereo not drawn)	–	–	–	–	·
CC1CCCCC1NC(=O)c1ccc(S(=O)(=O)NCc2ccco2)cc1 (stereo not drawn)	–	–	–	18	–
Cc1cc(C(=O)N/N=C/c2ccc(O)c(O)c2O)c(C)n1-c1ccccc1	–	–	–	18	73
Oc1ccc(-c2nc3ncccn3c2Nc2ccc3c(c2)OCO3)cc1	–	–	–	–	·
COc1ccc(Cc2nnc(NC(=O)CSc3ccc(C)cc3)s2)cc1OC	–	–	–	–	·
c1coc(-c2nc(-c3ccco3)c(-c3ccco3)nc2-c2ccco2)c1	–	–	–	26	19
Cc1ccccc1C(=O)Oc1cc(N)n(S(=O)(=O)c2ccccc2)n1	–	–	–	–	·
Cc1c2cc(O)c(=O)cc-2oc2cc(O)c(O)cc12	–	–	–	43!	83
COc1ccc(C(=O)CSc2nnc(CN3CCCCC3)n2-c2ccc(F)cc2)cc1	–	–	–	–	·
COc1ccc2[nH]c3c(NCCC4=CCCCC4)ncnc3c2c1	–	–	–	15	30
O=C(CNC(=S)N(CCCN1CCOCC1)Cc1cccs1)NC1CC1	–	–	–	–	·
Cc1c(O)ccc(C(=O)CN2CCN(Cc3ccc4c(c3)OCO4)CC2)c1O	–	–	–	68	–
O=C(c1ccccc1)N1CCN(c2ccc([N+](=O)[O-])cc2-n2cccc2)CC1	–	–	–	14	–
O=C(c1ccccc1)N1CCN(C(=O)c2ccc([N+](=O)[O-])cc2)CC1	–	–	–	–	·
CC(=O)Nc1cccc(-c2csc(NCc3ccccc3)n2)c1	·	–	–	15	–
CCCC(=O)n1nc(-c2ccc(C)cc2)nc1NCc1ccco1	–	–	–	17	–
SMILES	NCF1 inh	Calpain2 inh	Furin inh	RBBP9 inhibitor	RBBP9 inh conf
CCCCCc1ccc(OCCCC[n+]2cccc(C)c2)c(CCCCC)c1	–	–	–	15	–
O=C(CSc1nc(-c2ccccc2)nc2c1Cc1ccccc1O2)Nc1ccccc1	–	–	–	–	·
CCc1ccccc1NC(=O)CSc1nnc(Cn2nnc3ccccc32)n1C	–	–	–	15	–
Nc1ccccc1N1CCN(C(=O)c2ccccc2)CC1	–	–	–	15	–
CC(/C=N\NC(=O)CN1CCN(S(=O)(=O)c2ccc(C)cc2)CC1)=C\c1ccccc1	–	–	–	–	·
CCC[N+]1(CC#CC(O)(c2ccccc2)C2CCCCC2)CCCCC1 (stereo not drawn)	–	–	–	15	39
O=Nc1c(O)[nH]c2ccc(Cl)cc12	–	–	–	15	29
Cc1onc(-c2c(Cl)cccc2Cl)c1C(=O)N1CCN(c2ccccc2)CC1	–	–	–	–	·
Cc1ccc(C(=O)n2nc(-c3ccccc3)nc2NCc2ccco2)cc1	–	–	–	–	·
COc1cccc(CNC(=O)CN(C)S(=O)(=O)c2cccc3cccnc23)c1	–	–	–	21	–
Cc1cc(C=O)c(C)n1-c1ccc(N2CCOCC2)c([N+](=O)[O-])c1	–	–	–	–	·
Nc1nc(-c2ccco2)c(-c2ccco2)s1	–	–	–	17	–
O=C1c2ccccc2NC(c2cccc(O)c2)N1Cc1ccco1 (stereo not drawn)	–	–	–	15	29
COCCCNc1c2c3c(cccc3[nH]c1=O)C(=O)c1ccccc1-2	–	–	–	49	80
O=C1C=CC(O)(c2cc(=O)c3c(O)cc(O)cc3o2)C=C1	–	–	–	–	·
CCN1CCN(C(=O)C(C)Nc2ccc(OC)cc2OC)CC1 (stereo not drawn)	–	–	–	–	·
COc1ccc(CCNS(=O)(=O)c2cnc(Cl)c(Br)c2)cc1OC	–	–	–	–	·
COc1ccc(C2Nc3ccccc3C(=O)N2Cc2ccco2)cc1CN1C(=O)c2ccccc2C1=O (stereo not drawn)	–	–	–	–	·
COc1ccc(CNC(=O)CN2CCN(C(c3ccccc3)c3ccccc3)CC2)cc1	–	–	–	–	·
CSc1nc(N)cc(=O)[nH]1	–	–	–	–	·
Cc1c(Cl)c([N+](=O)[O-])nn1CC(=O)N1CCN(Cc2ccccc2)CC1	–	–	–	–	·
C/C(Cc1ccccc1)=N\NC(=O)CNC(=O)c1cccc(Cl)c1	–	–	–	21	–
Cc1ccn2c(Nc3ccc4c(c3)OCO4)c(-c3ccc(O)cc3)nc2c1	–	–	–	17	28
CCCS(=O)(=O)Nc1ccc2cn[nH]c2c1	–	–	–	17	–
COc1cc(OC)c(-c2c3cc(O)c(=O)cc-3oc3cc(O)c(O)cc23)cc1OC	–	–	–	–	·
SMILES	NCF1 inh	Calpain2 inh	Furin inh	RBBP9 inhibitor	RBBP9 inh conf
O=C(c1cc(COc2c(F)cccc2F)on1)N1CCc2ccccc2C1	–	–	–	–	·
COc1ccc(-n2nnc3c(=O)n(C/C=C/c4ccccc4)cnc32)cc1	–	–	–	15	–
Clc1ccc(-c2csc(N3CCSCC3)n2)cc1	–	–	–	–	·
CSc1nc(Cl)cc(=O)[nH]1	–	–	–	15	–
O=C(CN1CCN(C(c2ccccc2)c2ccccc2)CC1)NCc1ccccc1	–	–	–	14	–
CN(CC(=O)NCc1ccc(Cl)cc1)S(=O)(=O)c1cccc2cccnc12	–	–	–	–	·
O=C(c1ccc(S(=O)(=O)NCc2ccco2)cc1)N1CCN(Cc2ccc3c(c2)OCO3)CC1	–	–	–	–	·
COc1ccc(/C=N/Nc2ncnc3sc4c(c23)CCCC4)cc1OC	–	–	–	–	·
NS(=O)(=O)c1cccc(NC(=O)Cn2cc(C(F)(F)F)cc(Cl)c2=O)c1	–	–	–	–	·
[N-]=[N+]=CC(=O)CCCN1C(=O)c2ccccc2C1=O	–	–	–	–	·
COc1ccc(CCNC(=O)CC(c2ccccc2)c2cccc(C)c2O)cc1OC (stereo not drawn)	–	–	–	–	·
